B1: tRNA (parent)
chain: GUUCCGUUGGCGUAAUGGUAACGCGUCUCCCUCCUAAGGAGAAGACUGCGGGUUCGAGUCCCGUACGGAACG

This sample holds only a part of the variants without activity.

The variants in the data set derive from B1. The data set can be described thus: yeast fitness relative to wild type (ratio to wild type); higher = fitter; tRNA-Arg(CCU), competitive growth, 37 C, YPD. Summed up:
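Variants of the tRNA-Arg(CCU) gene, chemically synthesised with a 3% per-site mutation rate at 69 sites, were placed at the native genomic locus in Saccharomyces cerevisiae. The pooled strains were competed in YPD at 37°C for 24 hours in six parallel replicates. Gene amplicons from the start population and from each end population were read by 100-nucleotide paired-end sequencing. Darwinian fitness relative to wild type came from changes in genotype frequencies; genotypes needed ≥ 100 starting reads, and estimates < 0.5 were set to 0.5.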
As to GUUGCGUUGGUGUGAUGGUAACGCGUCUCCCUCCUAAGGAGAAGACUGCGGGUUCGAGUCCCGUACGGAACG [C4G C11U A14G], the yeast fitness amounted to 0.556.
The value for GUUGUGUUGGCCUAAUGGUAACGCGUCUCCCUCCUAAGGAGAAGACUGCGGGUUCGAGUCCCGUACGGAACG [C4G C5U G12C] was at most 0.5.
For GUUGGGUUGGCGUAAUGGUAACGCGGCUCCCUCCUAAGGAGAAGCCUGCGGGUUCGAGUCCCGUACAGAACG [C4G C5G U26G A45C G67A], the yeast fitness came out at 0.664.
Next, GUUGCGUUGGAGUAAUGGUAACGCGUCUCCCUCCAAAGGAGAAGACUGGGGGUUCGAGUCCCGUACGGAACG [C4G C11A U35A C49G]: 0.526; GUUGUGUUGGCGUAAUGGUAACACGUCUCCCUCCUAAGGAGAAGACUGCGGGUUAGAGUCACGUACGGAACG [C4G C5U G23A C55A C61A]: at most 0.5; GUUGUGUUGGAGUAAUGGUAACGCGUCUCCCUCCUAAGGAGAAGAAAGCGGGAUCGAGUCCCGUACGGAACG [C4G C5U C11A C46A U47A U53A]: 0.566.
Next, GUUGCGUUGGGGUAAUGGUAACGCGACUCCCUCCUAAGGAGAAGACUGCGGGUUCGAGUCCCGUGCGGAACG [C4G C11G U26A A65G]: at most 0.5; GUUGCGUUGGGGUAAUGGUAACGCGUCUCCCUCCUAAGGAGAAGACUGCGGGUUUGAGUCCCGUACGGAGCG [C4G C11G C55U A70G]: at most 0.5.
Consider GUUGUGUUGGCGUAAUGGUAACGCGUCUCCCUCCUAAGGAGAAGACUGCGGGUUCGAGUCCCGUACGAAACG [C4G C5U G68A], for which the yeast fitness was determined as 0.602.
For the variant GUUGUGUUGGCGUAAUGGUAACGCGACUCCCUCAUAAGGAGAAGACUGCGGGUUCGAGUCCCGUACGGAACG [C4G C5U U26A C34A], the yeast fitness was at most 0.5.
Regarding GUUGCGUUGGGGUAAUGGUAACGCGUCUACCUCCUAAGGGGAAGACUGCGGGUUCGAGUCCCGUACGGAACG [C4G C11G C29A A40G], the yeast fitness was at most 0.5.
The value for GUUGUGUUGGCGUAAUGGAAACGCGUCUCCCUCCUAAGGAGAAGACUGCGGGUUGGAGUCCCGAACGGAACG [C4G C5U U19A C55G U64A] was at most 0.5.
Take GUUGCGUUGGAGUAAUGGUAACGCGUCUCCCUCCUAAGGAGAAGAGUGCGGGUUCGAGUCCCGUACGGAACG [C4G C11A C46G]: the yeast fitness is 0.693.
The value for GUUGUGUUGGCGUAAUGGUAACGCGUCUCCCUCCCAUGGAGAAGACUGCGGGUUCGAGUCACGUACGGAACG [C4G C5U U35C A37U C61A] was at most 0.5; that for GUUGCGUUGGGGUAAUGGUAACGCGUCUCCUUCCUAAGGACAAGACUGCGGGUGCGAGUCCCGUACGGAACG [C4G C11G C31U G41C U54G] was 0.707; that for GUUGCGUUGGGGUAAUGGUAUCGCGUCUCCCUCCUUAGGAGAAGACUGCGGGUUCGACUCCCGUACGGAACG [C4G C11G A21U A36U G58C] was at most 0.5.
As for GUUGCGUUGGCGUAAUGGUAAGGCGUCUCCCUCCUAAGGAGAAGACUGCGGGUUCGAGUCCCGUACGGAACG [C4G C22G], the yeast fitness turned out to be 0.787.
The value for GUUGCGUUGGCGUAAUGGUAAGGCGUCUCCCUCCUAAGGAGAAGCCUGCGGGUUUGAGUCCCGUACGGAACG [C4G C22G A45C C55U] was at most 0.5; that for GUUGCGUUGGCGUAAUGGUAAGGCGUCUCCCUGCUCAGGAGAAGACUGCGGGUUCGAGUCCCGUGCGGAACG [C4G C22G C33G A36C A65G] was at most 0.5; that for GUUGCGUUGGUGUAAUGGUAACGCGUCUCCCUCCUUAGGAGAAGACUGCGGCUUCGAGUCCCGUACGGAACG [C4G C11U A36U G52C] was at most 0.5.
Next, GUUGCGUUGGGGUAAUGGUAACGCGACUCCCUCCUAAGGAGAAGACUGCGGGUUCGAGUGCCGUACGGAACG [C4G C11G U26A C60G]: at most 0.5; GUUGUGUUGGCGUAAUGGUAAGGCGUCUCCCUCCUAAGGAGAAGACUGCGGGUUCGAGUCCCGUACGGAACG [C4G C5U C22G]: at most 0.5.
On to GUUGUGUUGGCGUAAUGGUAACGCGUCUCCCUCCUAAGGAGAACACUGCGGGUUCGAGUCCCGUACUGAACG [C4G C5U G44C G67U], for which the yeast fitness is at most 0.5.
Take GUUGCGUUGGGGUAAUGGUAACGCGUCUCCCUCCUAAGGAGAAGACUGCGGGUUUGAGCCACGUACGGAACG [C4G C11G C55U U59C C61A]: the yeast fitness was at most 0.5.
The value for GUUGUGUUGGCGUAAUGGUAACGCGUCUCCCUCCUAAGGAGAACACUGCGGGUUCGAGUCCCAUACUGAACG [C4G C5U G44C G63A G67U] was at most 0.5; that for GUUGCGUUGGAGUAAUGGUAACGCGUCUCCCUCCUAAGGAGUAGACUGCGGGUUCGAGUCCCGUACGGAACG [C4G C11A A42U] was at most 0.5.
The value for GUUGCGUUGGAGUAAUGGUAACGCGUCGCCCUCCUAAGGAGAAGACGGGGGGGUGGAGUCCCGUACGGAACG [C4G C11A U28G U47G C49G U53G C55G] was at most 0.5; that for GUUGCGUUGGGGUAAUGGUAAUGCGUCUCCCUCCUAAGGAGAAGAUUGCGGGUUCGAGUCCCGUACGGAACG [C4G C11G C22U C46U] was at most 0.5; that for GUUGCGUUGGGGUAAUGGUAAUGCGUCUCCCUCCUAAGGAGAAGAGUGCGGGUUCGAGUCCCGUACGGAACG [C4G C11G C22U C46G] was at most 0.5.
Next, GUUGCGUUGGAGUCAUGGUAACGCGUCUCCCUCCUAAGGAGAAGACUGCGGGUUCGAGUCCCGUACGGAACG [C4G C11A A14C]: at most 0.5; GUUGCGUUGGCGUAAUGGUAAAGCGUCUCCCUCCAAAGGAGAAGACUGCGGGUUCGAGUCCCGUACGGAACG [C4G C22A U35A]: at most 0.5.
Take GUUGCGUUGGAGUAAUGGUAACGCGUCUCCCACCAAAGGAGAAGACUGUGGGUUCGAGGCCCGUACUGAACG [C4G C11A U32A U35A C49U U59G G67U]: the yeast fitness was at most 0.5.
The value for GUUGCGUUGGCGUAAUGGUAAAGCGUCUCCCUCCUAAGGAGAAGACUGCGGGUUCGAGUCCCGUAUGGAACG [C4G C22A C66U] was at most 0.5; that for GUUGCGUUGGUGUAAUGGUAACGCGUCUCCCUCCUAAGGAGAAGACUGCGGGUUCGAGUCCCGUACGGAACG [C4G C11U] was 0.967; that for GUUGCGUUGGGGUAAUGGUAACGCGUCUCCCUCCUAAGGAGAAGACUGCGGGUUCGAGUCCCGUACGGAACG [C4G C11G] was 0.623.
For GUUGCGUUGGUGUAAUGGUAACGCGUCUCCCUCCUAAGGAGAAGACUGUGGGUUCGAGUCCCGUACGGAACG [C4G C11U C49U], the yeast fitness worked out at 0.562.
The value for GUUGCGUUGGAGUAAUGGUAACGCGUCUCGCUCCUAAGGAGAAGACUGCGGGUUCGAGUCCCGUGUGGAACG [C4G C11A C30G A65G C66U] was at most 0.5.

For the origin of these results see the RNAGym collection of RNA variant scans (doi:10.1126/science.aae0568).
